Data published in article PMC2995081 (Nucleic Acids Research, 2010).

Key:
GST-Mdm2 RING domain [1] = molecular target: GST-Mdm2 RING domain (Homo sapiens, UniProt Q00987); assay: ATP binding competition assay; settings: for binding to Mdm2 (displacement of bound γ-32P ATP): Mdm2(400–484), Nebularine: concentration range up to 1 mM
GST-Mdm2 RING domain [2] = assay: ATP binding competition assay; parameters: species or system human; settings: Mdm2(410–491) with eight lysines mutated to alanine (8 KA, Mdm2-NoLS)
GST-Mdm2(400–491) = GST-Mdm2(400–491) (Homo sapiens, UniProt Q00987); assay: Isothermal titration calorimetry; assay type: binding; settings: 2 mM ATP titrated into 100 nM GST-Mdm2(400–491), single-site isotherm
Chain of GST-Mdm2(400–491) (Q00987 400-491): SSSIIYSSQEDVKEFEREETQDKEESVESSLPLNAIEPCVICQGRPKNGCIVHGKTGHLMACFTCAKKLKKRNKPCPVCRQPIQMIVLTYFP
Procedure, shortened: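 GST-Mdm2(400–491) was expressed in E. coli BL21 (16 h induction at 25°C) and purified on glutathione-Sepharose. In assay buffer (100 mM Tris-HCl pH 7.0, 100 mM NaCl, 10 mM MgCl2, 2 mM DTT), 2 mM ATP or GTP was injected into 100 nM protein over twenty injections. Buffer-alone heat of dilution was subtracted, and data were fitted to a single-site isotherm. Four independent measurements were made.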

In the case of Nc1ncnc2c1ncn2[C@@H]1O[C@H](COP(=O)(O)OP(=O)(O)OP(=O)(O)O)[C@@H](O)[C@H]1O [ATP, adenosine triphosphate], the “dissociation constant (Kd)” value (GST-Mdm2 RING domain [1]; GST-Mdm2(400–491), competition of γ-32P ATP) is reported as “low micromolar range”, the Kd (GST-Mdm2 RING domain [2]) is reported as “low micromolar range” and the Kd (GST-Mdm2(400–491)) is reported as 4 µM.
In the case of Nc1ncnc2c1ncn2[C@H]1C[C@H](O)[C@@H](CO)O1 [2′ deooxyadenosine, 2′deoxyadenosine], the “binding to Mdm2 (displacement of bound γ-32P ATP)” value (GST-Mdm2 RING domain [1]) is reported as “completely abrogated the binding”.
In the case of Nc1nc(F)nc2c1ncn2[C@@H]1O[C@H](CO)[C@@H](O)[C@@H]1O [F-Ara-A, Fludarabine], the “binding to Mdm2 (displacement of bound γ-32P ATP)” value (GST-Mdm2 RING domain [1]) is reported as “did not bind”.
In the case of OC[C@H]1O[C@@H](n2cnc3cncnc32)[C@H](O)[C@@H]1O [Nebularine], the “binding to Mdm2 (displacement of bound γ-32P ATP)” value (GST-Mdm2 RING domain [1]) is reported as “no binding”.
